This passage reports Ratio, Ki and IC50 results from ChEMBL document CHEMBL1129251 (J Med Chem, 1996).

The Ki is a measure of affinity in units of concentration, obtained from inhibition or displacement. A lower Ki goes with a stronger hold on the target. As a reminder, the IC50 is the midpoint of a concentration-inhibition curve. A higher IC50 goes with weaker potency in that assay.

Experiment [1] in a line: Selectivity ratio of Ki of alpha-1 adrenergic receptor to alpha-2 receptor.
In experiment [2] the target is T1, Adrenergic receptor alpha-1 (Rattus norvegicus, UniProt P15823+P23944+P43140).
T1 sequence (P15823 whole entry): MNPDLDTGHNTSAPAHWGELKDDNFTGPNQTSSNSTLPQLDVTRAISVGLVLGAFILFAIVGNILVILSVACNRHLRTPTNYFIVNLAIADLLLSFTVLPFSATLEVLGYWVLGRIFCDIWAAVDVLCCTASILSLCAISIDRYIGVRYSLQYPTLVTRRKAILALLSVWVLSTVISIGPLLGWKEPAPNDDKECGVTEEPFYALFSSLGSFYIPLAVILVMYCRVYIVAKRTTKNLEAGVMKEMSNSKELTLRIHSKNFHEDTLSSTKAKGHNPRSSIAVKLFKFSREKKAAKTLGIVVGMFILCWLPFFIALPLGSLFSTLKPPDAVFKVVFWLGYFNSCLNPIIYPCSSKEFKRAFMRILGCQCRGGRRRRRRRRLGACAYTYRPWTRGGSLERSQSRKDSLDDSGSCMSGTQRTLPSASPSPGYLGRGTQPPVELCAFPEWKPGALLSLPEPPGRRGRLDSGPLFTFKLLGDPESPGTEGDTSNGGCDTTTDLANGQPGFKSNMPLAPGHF
T1 sequence (P23944 whole entry): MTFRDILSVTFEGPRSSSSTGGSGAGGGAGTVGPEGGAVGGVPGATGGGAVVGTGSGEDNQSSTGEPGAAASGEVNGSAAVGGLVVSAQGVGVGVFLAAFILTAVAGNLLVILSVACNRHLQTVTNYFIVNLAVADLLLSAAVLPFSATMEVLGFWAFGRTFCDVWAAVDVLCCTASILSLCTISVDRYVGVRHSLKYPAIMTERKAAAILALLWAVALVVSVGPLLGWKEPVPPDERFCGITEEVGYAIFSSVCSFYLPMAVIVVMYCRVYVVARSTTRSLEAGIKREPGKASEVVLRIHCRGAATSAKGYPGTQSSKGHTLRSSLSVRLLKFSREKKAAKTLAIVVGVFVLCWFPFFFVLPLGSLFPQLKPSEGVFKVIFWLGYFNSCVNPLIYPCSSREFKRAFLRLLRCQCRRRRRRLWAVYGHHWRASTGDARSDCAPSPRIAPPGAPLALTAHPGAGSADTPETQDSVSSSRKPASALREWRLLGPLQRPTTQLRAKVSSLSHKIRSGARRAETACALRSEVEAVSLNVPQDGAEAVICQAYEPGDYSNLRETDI
T1 sequence (P43140 whole entry): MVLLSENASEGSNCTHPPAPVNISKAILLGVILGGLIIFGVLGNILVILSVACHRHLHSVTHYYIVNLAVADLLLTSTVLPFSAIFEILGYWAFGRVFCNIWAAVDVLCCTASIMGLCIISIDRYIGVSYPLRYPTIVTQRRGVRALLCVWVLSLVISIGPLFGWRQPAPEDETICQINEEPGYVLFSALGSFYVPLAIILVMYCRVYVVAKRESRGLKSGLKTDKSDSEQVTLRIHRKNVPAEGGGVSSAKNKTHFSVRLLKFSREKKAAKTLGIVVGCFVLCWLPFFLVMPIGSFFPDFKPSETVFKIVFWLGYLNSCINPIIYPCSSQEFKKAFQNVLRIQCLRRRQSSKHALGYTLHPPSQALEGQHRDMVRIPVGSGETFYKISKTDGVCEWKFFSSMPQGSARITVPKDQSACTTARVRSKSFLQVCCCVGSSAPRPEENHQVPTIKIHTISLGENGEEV
Put plainly: Alpha-1 adrenergic receptor binding affinity in rat brain membranes. The format is cell membranes. The essentials: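 Rat frontal cortex membranes, washed in 50 mM Tris-HCl/10 mM MgCl2 pH 7.4, at about 300 µg/mL protein. Labelled with 0.1 nM [3H]prazosin in the same buffer. Nonspecific binding set by 10 µM phentolamine. 30 °C for 30 min, then filtration and scintillation counting, in triplicate.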

For experiment [3], the target named is T2, Adrenergic receptor alpha-2 (Homo sapiens, UniProt P08913+P18825+P18089).
T2 sequence (P08913 whole entry): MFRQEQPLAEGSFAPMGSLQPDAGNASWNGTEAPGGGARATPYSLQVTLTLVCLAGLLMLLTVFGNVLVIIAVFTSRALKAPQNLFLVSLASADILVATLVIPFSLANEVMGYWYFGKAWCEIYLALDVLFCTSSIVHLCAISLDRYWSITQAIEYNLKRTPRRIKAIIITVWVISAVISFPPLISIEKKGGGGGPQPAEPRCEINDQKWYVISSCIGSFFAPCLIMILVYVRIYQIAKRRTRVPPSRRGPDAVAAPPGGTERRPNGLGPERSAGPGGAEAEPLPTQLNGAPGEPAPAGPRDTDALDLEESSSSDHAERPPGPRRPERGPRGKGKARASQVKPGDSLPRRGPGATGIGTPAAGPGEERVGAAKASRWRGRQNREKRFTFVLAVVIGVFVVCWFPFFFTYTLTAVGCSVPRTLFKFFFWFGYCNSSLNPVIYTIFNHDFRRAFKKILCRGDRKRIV
T2 sequence (P18825 whole entry): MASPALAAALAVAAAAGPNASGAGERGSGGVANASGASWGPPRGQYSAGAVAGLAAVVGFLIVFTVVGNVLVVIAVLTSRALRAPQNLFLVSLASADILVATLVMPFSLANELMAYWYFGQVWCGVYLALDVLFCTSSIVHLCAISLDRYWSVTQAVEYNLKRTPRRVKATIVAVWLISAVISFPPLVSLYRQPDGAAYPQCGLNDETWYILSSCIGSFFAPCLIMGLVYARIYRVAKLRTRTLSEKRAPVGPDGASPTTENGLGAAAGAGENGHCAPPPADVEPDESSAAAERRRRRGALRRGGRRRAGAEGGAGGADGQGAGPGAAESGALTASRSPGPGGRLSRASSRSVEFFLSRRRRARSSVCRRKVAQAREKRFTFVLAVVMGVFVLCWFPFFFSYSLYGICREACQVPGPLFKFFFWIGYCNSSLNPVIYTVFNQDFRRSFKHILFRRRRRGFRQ
T2 sequence (P18089 whole entry): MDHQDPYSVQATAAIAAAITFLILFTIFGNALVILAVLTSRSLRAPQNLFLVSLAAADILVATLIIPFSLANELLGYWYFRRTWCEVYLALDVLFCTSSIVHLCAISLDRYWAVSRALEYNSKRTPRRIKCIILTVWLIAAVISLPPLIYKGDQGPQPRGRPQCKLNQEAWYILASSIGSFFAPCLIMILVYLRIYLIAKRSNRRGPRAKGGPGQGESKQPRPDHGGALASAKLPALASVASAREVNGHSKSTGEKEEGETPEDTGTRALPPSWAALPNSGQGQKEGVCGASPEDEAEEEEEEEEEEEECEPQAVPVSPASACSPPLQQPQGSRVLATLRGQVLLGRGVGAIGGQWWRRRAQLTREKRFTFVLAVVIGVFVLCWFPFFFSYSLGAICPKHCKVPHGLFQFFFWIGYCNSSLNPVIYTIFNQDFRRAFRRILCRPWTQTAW
The experiment in a line: Alpha-2 adrenergic receptor antagonistic activity in human blood platelets. Format: functional, tissue-based. The method in brief: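 Human platelet-rich plasma pretreated with 1 mM aspirin. Inhibitor at various concentrations added 1 min before epinephrine (30-100 µM).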

As to `C/C=C(\c1c[nH]cn1)c1cccc2ccccc12`, the Ratio in experiment [1] is 0.03. The compound also showed an inhibition constant (Ki) in experiment [2] of 0.057 µM. The compound further displayed an IC50 in experiment [3] of 215.4 µM.
Take `c1ccc2c3c(ccc2c1)CCCC3c1c[nH]cn1` (stereo not given): the Ki in experiment [2] was found to be 0.655 µM. In addition, the IC50 in experiment [3] was found to be 97.7 µM.
In the case of `c1cc2c3c(cccc3c1)C(c1c[nH]cn1)CC2` (stereo not given), in experiment [1], the Ratio came out at 1.67. For the same compound, in experiment [2], the Ki was 0.055 µM. In experiment [3], the IC50 is 14.3 µM.
On to `CC(c1c[nH]cn1)c1cccc2ccccc12` (stereo not given), for which the Ratio in experiment [1] was 17.2. For the same compound, the inhibitory constant (Ki) in experiment [2] is 0.224 µM.
